Measurements pooled from the literature.
Compare with care: the assays were run in different laboratories.
Target: 5-hydroxytryptamine receptor 2B (HTR2B, Homo sapiens, UniProt P41595)

Structure (SMILES)	read-out	action	technique	tested at	quantity	value
Cn1cncc1[C@@](O)(COc1ccc(C#N)cc1-c1ccc(OC(F)(F)F)cc1)c1ccc(C#N)cc1	ligand displacement	–	–	10 µM	inhibition	18.6%
CCN(CC)CCCC[C@H](NC(=O)[C@H](CC(C)C)NC(=O)[C@H](C)NC(=O)[C@H](Cc1ccccc1)NC(=O)c1ccc(C(C)(C)C)cc1)C(=O)N[C@@H](CO)C(=O)OC	ligand displacement	–	radioligand	10 µM	inhibition	7%
C[C@H](C(=O)N[C@H]1COc2ccccc2[C@@H]1S(C)(=O)=O)c1ccc(F)cc1	ligand displacement	–	–	10 µM	inhibition	-9%
Nc1ncc(-c2nc(N3CCOCC3)nc(N3CCOCC3)n2)c(C(F)F)n1	cell-free assay	–	radioligand	10 µM	remaining signal	94.1%
c1ccc(C(NCCNC(c2ccccc2)c2ccccc2)c2ccccc2)cc1	ligand displacement	–	–	10 µM	inhibition	79%
CCOc1ccccc1NC(=O)c1ccccc1NS(=O)(=O)C1CC1	ligand displacement	–	radioligand	10 µM	inhibition	63%
CC(Cc1ccccc1)NCCn1cnc2c1c(=O)n(C)c(=O)n2C (centres unmarked)	ligand displacement	–	radioligand	10 µM	inhibition	23%
COc1cc2c3c(c1OC)-c1cc4c(cc1CC3N(C)CC2)OCO4 (racemic)	ligand displacement	–	radioligand	10 µM	inhibition	92.8%
N#CC1(c2ccccn2)CCN(Cc2cc(C(=O)O)c(=O)n3ccccc23)CC1	ligand displacement	–	–	10 µM	inhibition	3.23%
Clc1ccc2c(C3CCN(CCc4c[nH]c5ccccc45)CC3)c[nH]c2c1	ligand displacement	–	radioligand	10 µM	inhibition	100%
CC(C)N1CCC[C@H]1CNC(=O)c1cn(C2CCCC2)c(=O)c2c1c1ccccc1n2C	ligand displacement	–	radioligand	10 µM	inhibition	41%
COCCN(CCOC)C(=O)[C@@]12C[C@@H]1[C@@H](n1cnc3c(N)nc(Cl)nc31)[C@H](O)[C@@H]2O	ligand displacement	–	radioligand	10 µM	inhibition	36%
CCC(N)Cc1cc(OC)c(COC)cc1OC (centres unmarked)	G protein activation	agonist	BRET	–	Emax	43%
COCc1c(-c2cc3cc(C)cc(OC)c3s2)c2c(N)ncnn2c1CN1CCNC(=O)C1	ligand displacement	–	radioligand	10 µM	inhibition	84%
